The nature of data set [1]: Induction of NO release in pH 7.4 buffer solution at 5:1 excess of L-cysteine after 1 hr incubation by Griess assay. It counts as physicochemical. Conditions: pH 7.4, 1 h. Put shortly: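 Compound was incubated 1 hr at 37 °C in pH 7.4 buffer with a 5:1 molar excess of L-cysteine. Nitrite was measured by Griess reaction and reported as % NO₂⁻ (mol/mol) ± SE.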
In general terms: Griess reagent forms a coloured azo dye with nitrite.

For data set [2], the target named is T1, Thioredoxin glutathione reductase (Schistosoma mansoni, UniProt Q962Y6).
T1 sequence (Q962Y6 whole entry): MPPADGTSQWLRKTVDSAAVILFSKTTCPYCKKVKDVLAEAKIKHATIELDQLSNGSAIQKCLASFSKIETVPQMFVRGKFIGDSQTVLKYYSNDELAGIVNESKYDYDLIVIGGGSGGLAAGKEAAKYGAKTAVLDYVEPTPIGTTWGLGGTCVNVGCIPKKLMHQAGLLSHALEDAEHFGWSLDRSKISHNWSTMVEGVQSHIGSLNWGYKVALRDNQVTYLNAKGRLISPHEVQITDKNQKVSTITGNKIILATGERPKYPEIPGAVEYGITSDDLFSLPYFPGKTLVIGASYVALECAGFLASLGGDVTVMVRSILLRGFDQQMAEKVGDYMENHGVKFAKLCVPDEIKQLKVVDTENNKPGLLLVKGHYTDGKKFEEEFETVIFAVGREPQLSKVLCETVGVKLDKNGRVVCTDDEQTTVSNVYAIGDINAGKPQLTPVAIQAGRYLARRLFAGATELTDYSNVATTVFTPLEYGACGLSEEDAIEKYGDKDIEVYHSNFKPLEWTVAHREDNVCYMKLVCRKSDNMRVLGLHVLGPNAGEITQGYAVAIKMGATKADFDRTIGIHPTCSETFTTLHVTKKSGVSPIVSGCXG
Put plainly: Inhibition of Schistosoma mansoni recombinant thioredoxin glutathione reductase assessed as 5-thio-2nitrobezoic acid formation after 3 mins.

The subject of data set [3] is Schistosoma mansoni. Briefly: Antiparasitic activity against Schistosoma mansoni cercariae infected in female Swiss-Webster mouse assessed as worm contraction at 10 uM after 24 to 48 hrs by stereomicroscopy. It counts as functional, organism-based. Put shortly: (§1)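 Adult worms were washed in RPMI 1640 with 25 mM HEPES, penicillin, streptomycin and 10% FBS, then held 15–20 per well overnight at 37°C in 5% CO₂. Medium was renewed the next day. Compounds from 10 mM DMSO stocks were added at 10 or 50 μM, with equal DMSO volumes in all wells and DMSO-only negative controls. After compound removal, morphology and mobility were followed over days.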

Data set [4] has as its system Schistosoma mansoni. Briefly: Antiparasitic activity against Schistosoma mansoni infected in female Swiss-Webster mouse assessed as worm killing at 10 uM after 144 hrs by stereomicroscopy.
For data set [5], the system named is Schistosoma mansoni. Briefly: Antiparasitic activity against Schistosoma mansoni cercariae infected in female Swiss-Webster mouse assessed as worm contraction at 50 uM after 24 to 48 hrs by stereomicroscopy. The format is functional, organism-based. Put shortly:
as §1

In data set [6] the test system is Schistosoma mansoni. Put plainly: Antiparasitic activity against Schistosoma mansoni infected in female Swiss-Webster mouse assessed as worm killing at 50 uM after 144 hrs by stereomicroscopy.
Data set [7] concerns Schistosoma mansoni. Put plainly: Antiparasitic activity against Schistosoma mansoni infected in female Swiss-Webster mouse assessed as worm killing at 10 uM after 48 hrs by stereomicroscopy. The format is functional. Put shortly: (§2)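 Adult S. mansoni worms were washed in complete RPMI 1640 with 25 mM HEPES, penicillin, streptomycin and 10% FBS. They were held 15–20 per well overnight at 37°C in 5% CO₂, then moved to fresh medium. Compounds from 10 mM DMSO stocks were added to final 10 or 50 μM. Controls received an equal volume of DMSO, and worm death was scored.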

Data set [8] deals with Schistosoma mansoni. Briefly: Antiparasitic activity against Schistosoma mansoni cercariae infected in female Swiss-Webster mouse assessed as male worm contraction at 50 uM after 24 to 48 hrs by stereomicroscopy. It counts as functional, organism-based. Put shortly: as §1
The test system of data set [9] is Schistosoma mansoni. Briefly: Antiparasitic activity against Schistosoma mansoni infected in female Swiss-Webster mouse assessed as worm killing at 50 uM after 24 hrs by stereomicroscopy. The format is functional, organism-based. Put shortly: as §1
Data set [10] relates to Schistosoma mansoni. Put plainly: Antiparasitic activity against Schistosoma mansoni infected in female Swiss-Webster mouse assessed as worm killing at 50 uM after 72 hrs by stereomicroscopy. It counts as functional, organism-based. Put shortly: as §1
In data set [11] the test system is Schistosoma mansoni. Put plainly: Antiparasitic activity against Schistosoma mansoni cercariae infected in female Swiss-Webster mouse assessed as female worm contraction at 10 uM after 24 to 48 hrs by stereomicroscopy. It counts as functional, organism-based. Put shortly: as §1
The subject of data set [12] is Schistosoma mansoni. Put plainly: Antiparasitic activity against Schistosoma mansoni infected in female Swiss-Webster mouse assessed as worm killing at 50 uM after 48 hrs by stereomicroscopy. It counts as functional. Put shortly: as §2
Data set [13] relates to Schistosoma mansoni. Put plainly: Antiparasitic activity against Schistosoma mansoni infected in female Swiss-Webster mouse assessed as worm killing at 10 uM after 96 hrs by stereomicroscopy. It counts as functional, organism-based. Put shortly:
as §1

Each structure is given as a SMILES string. The source made the active and inactive calls. The calls are words filed in the database; no cut-off is given here.

By IC50 is commonly meant the concentration that inhibits the measured activity by half. Turning to `NC(=O)c1c(C(=O)N2CC(=O)N3CCc4ccccc4C3C2)no[n+]1[O-]` (stereo not given), the Activity turned out to be 1.8% in data set [1], 30% in data set [4] and 80% in data set [6]. Besides, the concentration for half-maximal inhibition (IC50) in [2] (read-out: IC50) is 10 nM. For the same compound, the outcome in data set [3] and in data set [5] was Active.

On to `O=C(C1CCCCC1)N1CC(=O)N2CCc3ccc(OCCCOc4no[n+]([O-])c4S(=O)(=O)c4ccccc4)cc3C2C1` (stereo not given), for which, in data set [1], the Activity was found to be 15.7%. The result in data set [7], in [8] and in data set [9] was Active. In addition, the IC50 in [2] (read-out: IC50) amounted to 8500 nM. In addition, the result in data set [3] was inactive.

Take `COC(=O)c1nonc1C(=O)N1CC(=O)N2CCc3ccccc3C2C1` (stereo not given): the concentration for half-maximal inhibition (IC50) in [2] (read-out: IC50) is above 50000 nM. Moreover, the result in [3] and in data set [5] was Active. Also, the Activity in [4] is listed as 15%; in data set [6], 18%.

As for `N#Cc1c(C(=O)N2CC(=O)N3CCc4ccccc4C3C2)no[n+]1[O-]` (stereo not given), the Activity in data set [1] was determined as 56.2%; in [4] it was 30%. Besides, the concentration for half-maximal inhibition (IC50) in data set [2] (read-out: IC50) was 316 nM. Moreover, the outcome in data set [10], in data set [5] and in data set [11] was Active.

For the compound `N#Cc1nonc1C(=O)N1CC(=O)N2CCc3ccccc3C2C1` (stereo not given), in data set [2] (read-out: IC50), the half-inhibitory concentration (IC50) is above 50000 nM. The outcome in data set [3] and in [5] was Active. Further, the Activity in data set [4] was 20%; in data set [6], 25%.

Regarding `NC(=O)c1nonc1COc1ccc2c(c1)C1CN(C(=O)C3CCCCC3)CC(=O)N1CC2` (stereo not given), the outcome in [7], in data set [3], in [5] and in data set [12] was inactive. The IC50 in [2] (read-out: IC50) is above 50000 nM.

In the case of `NC(=O)c1nonc1C(=O)N1CC(=O)N2CCc3ccccc3C2C1` (stereo not given), the IC50 in [2] (read-out: IC50) was above 50000 nM. Further, the outcome in data set [3] and in [5] was Active. Moreover, the Activity in data set [4] and in data set [6] was 23% each time.

As to `O=C(C1CCCCC1)N1CC(=O)N2CCc3ccccc3C2C1` (racemic) [PRAZIQUANTEL], in [2], the 50% inhibitory concentration (IC50) entry is recorded as “Not Active”. Also, the result in [3] and in data set [5] was Active. Moreover, the Activity in data set [4] is reported as 15%; in data set [6] it was 40%.

Consider `N#Cc1c(-c2ccccc2)no[n+]1[O-]` [FUROXAN], for which the outcome in data set [3] and in data set [5] was inactive. The result in data set [13] and in data set [9] was Active.

In data set [1], `N#Cc1c(COc2ccc3c(c2)C2CN(C(=O)C4CCCCC4)CC(=O)N2CC3)no[n+]1[O-]` (stereo not given) registered an Activity of 33.8%. For the same compound, the outcome in data set [7] and in data set [3] was inactive. In addition, in [2] (read-out: IC50), the IC50 was determined as 350 nM. Further, the outcome in data set [5] and in [9] was Active.

Take `O=C(C1CCCCC1)N1CC(=O)N2CCc3ccc(OCCCOc4nonc4S(=O)(=O)c4ccccc4)cc3C2C1` (stereo not given): the outcome in [7] and in [12] was inactive. For the same compound, the IC50 in data set [2] (read-out: IC50) was above 50000 nM. For the same compound, the result in [3] and in [5] was Active.

Turning to `NC(=O)c1c(COc2ccc3c(c2)C2CN(C(=O)C4CCCCC4)CC(=O)N2CC3)no[n+]1[O-]` (stereo not given), the Activity in data set [1] was determined as 1.1%. In addition, the outcome in [7], in data set [3], in data set [5] and in [12] was inactive. Also, in data set [2] (read-out: IC50), the half-inhibitory concentration (IC50) was determined as 83 nM.

`COC(=O)c1c(C(=O)N2CC(=O)N3CCc4ccccc4C3C2)no[n+]1[O-]` (stereo not given): the Activity in [1] was below 1%; in data set [4], 23%; in data set [6], 50%. In [2] (read-out: IC50), the IC50 was 148 nM. Also, the result in data set [3] and in data set [5] was Active.

Regarding `N#Cc1nonc1COc1ccc2c(c1)C1CN(C(=O)C3CCCCC3)CC(=O)N1CC2` (stereo not given), the result in data set [7], in [3] and in [12] was inactive. Besides, in [2] (read-out: IC50), the 50% inhibitory concentration (IC50) was above 50000 nM. Also, the result in data set [5] was Active.
